Results from different studies.
Each line is one published result; the experiments were not run side by side.
Target: Ephrin type-B receptor 2 (EPHB2, Homo sapiens, UniProt P29323)
Sequence (P29323 1-1055, as in one of the studies): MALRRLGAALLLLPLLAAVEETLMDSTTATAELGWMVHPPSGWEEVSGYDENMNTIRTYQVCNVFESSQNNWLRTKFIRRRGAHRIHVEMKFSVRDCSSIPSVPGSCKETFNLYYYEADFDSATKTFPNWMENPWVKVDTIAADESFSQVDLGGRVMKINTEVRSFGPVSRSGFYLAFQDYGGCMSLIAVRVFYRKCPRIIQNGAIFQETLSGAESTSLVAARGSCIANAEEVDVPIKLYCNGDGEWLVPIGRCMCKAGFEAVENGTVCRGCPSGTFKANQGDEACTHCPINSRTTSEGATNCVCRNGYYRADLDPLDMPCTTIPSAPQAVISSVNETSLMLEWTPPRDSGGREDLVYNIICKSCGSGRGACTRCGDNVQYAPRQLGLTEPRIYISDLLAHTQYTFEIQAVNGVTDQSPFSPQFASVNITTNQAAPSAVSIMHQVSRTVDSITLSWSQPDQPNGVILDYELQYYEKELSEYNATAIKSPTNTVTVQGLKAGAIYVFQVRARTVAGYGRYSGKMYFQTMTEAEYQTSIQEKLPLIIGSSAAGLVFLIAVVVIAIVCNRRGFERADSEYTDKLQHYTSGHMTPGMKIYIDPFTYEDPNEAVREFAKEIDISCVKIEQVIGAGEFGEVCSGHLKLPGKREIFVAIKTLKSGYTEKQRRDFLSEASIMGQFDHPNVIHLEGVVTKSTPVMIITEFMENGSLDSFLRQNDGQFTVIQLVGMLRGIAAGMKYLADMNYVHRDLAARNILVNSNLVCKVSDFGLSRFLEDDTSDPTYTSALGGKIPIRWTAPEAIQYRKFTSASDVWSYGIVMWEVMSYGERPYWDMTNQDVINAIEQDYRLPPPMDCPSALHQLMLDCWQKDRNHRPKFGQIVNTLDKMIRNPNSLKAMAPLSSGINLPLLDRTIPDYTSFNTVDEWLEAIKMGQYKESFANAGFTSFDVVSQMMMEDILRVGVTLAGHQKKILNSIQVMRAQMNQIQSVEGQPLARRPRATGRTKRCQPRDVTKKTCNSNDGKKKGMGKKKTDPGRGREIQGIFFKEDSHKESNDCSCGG

CO[C@@H]1[C@H](N(C)C(=O)c2ccccc2)C[C@H]2O[C@]1(C)n1c3ccccc3c3c4c(c5c6ccccc6n2c5c31)C(=O)NC4 — inhibition (enzyme activity, inhibitor; 1 µM): 0%
C[C@H]1CC[C@H](n2c3cnccc3c3cnc(Nc4ccc5c(n4)CCN(C(=O)CO)C5)nc32)CC1 — remaining binding (cell-free assay, competition with immobilised ligand; 1 µM): 100%
Cc1cc(O)c(-c2ccc([C@@H](C)CN(C)C)cc2)c2c1[nH]c(=O)c1sccc12 — inhibition (cell-free assay, inhibitor; 0.1 µM): 0.144%
C1=C/COCc2cc(ccc2OCCN2CCCC2)Nc2nccc(n2)-c2cccc(c2)COC/1 — remaining binding (binding; 0.1 µM): 88%
CC(C)S(=O)(=O)c1ccc2nccc(Nc3ccc4sc(C5CCCC5)nc4c3)c2c1 — activity vs control (enzyme activity, inhibitor; 1 µM): 109%
Cc1ccc(NC(=O)c2ccnc(C(F)(F)F)c2)cc1-c1cc(OCCO)nc(N2CCOCC2)c1 — remaining binding (binding, competition with immobilised ligand; 1 µM): 85%
CCCCC(=O)Nc1ccc(-c2ccc3ncn(CCC)c(=O)c3c2)cn1 — remaining binding (binding, competition with immobilised ligand; 0.5 µM): 100%
CC#CC(=O)N1CCC[C@H]1c1nc(-c2ccc(C(=O)Nc3ccccn3)cc2)c2c(N)nccn12 — inhibition (enzyme activity, inhibitor; 1 µM): 6%
